In ChEMBL document CHEMBL5674889, “Enhanced JunD/RSK3 signalling due to loss of BRD4/FOXD3/miR-548d-3p axis determines BET inhibition resistance” (2020):
Activity calls are given as the source filed them. The rule behind the calls is not given here.

Assays:
HEK-293T [1] = test: Effect on induction of RPS6KA2 transcription in human HEK293T cells transfected with RPS6KA2 assessed as luciferase activity at 1 uM for 6 hrs by Luciferase reporter assay; format: functional, cell-based
In short: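 HEK293T were transfected with wild-type or mutant RPS6KA2 enhancer luciferase construct, ± JUND co-transfection (FuGene 6, 24 h). Cells then treated with DMSO or JQ1 1 μM for 6 h. Dual-luciferase activity expressed as fold over vector control; three experiments in triplicate.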

MDA-MB-231 [2] = test: Effect on human MDA-MB-231 cells assessed as JunD protein expression in the presence of miR-548d-3p at 1 uM by Western blot analysis; format: functional, cell-based
BT-549 [3] = test: Effect on human RPS6KA2-knockdown BT-549 cells assessed as RSK3 protein expression at 1 uM by Western blot analysis; format: functional, cell-based
BT-549 [4] = test: Antiproliferative activity in human BT-549 cells assessed as cell growth inhibition for 48 hrs in the presence of […] at 1 uM by CCK-8 assay; format: functional, cell-based
MDA-MB-231 [5] = test: Induction of apoptosis in human MDA-MB-231 cells in the presence of osimertinib at 1 uM by flow cytometry analysis; format: functional, cell-based
In short: (§1)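 Cells given JQ1 and/or osimertinib, then stained with Annexin V-FITC plus propidium iodide (10 min, room temperature, dark; 1 × 10^6 cells/ml in binding buffer after two PBS washes) and analysed by flow cytometry; one-way ANOVA.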

MDA-MB-231 [6] = test: Antiproliferative activity in human JUND-overexpressing MDA-MB-231 cells assessed as tumor sphere formation at 1 uM by Tumor sphere assay; format: functional, cell-based
MDA-MB-231 [7] = test: Effect on human RPS6KA2 transfected MDA-MB-231 cells by measuring luciferase activity at 20 uM by Luciferase reporter assay; format: functional, cell-based
BT-549 [8] = test: Antiproliferative activity in human JUND-knockdown BT-549 cells assessed as cell viability at 1 uM by CellTiter-Glo luminescent cell viability assay; format: functional, cell-based
In short: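 Stable JUND-knockdown (shRNA, puromycin 1.0 μg/ml selection) or JUND-overexpressing clones and vector controls, seeded 3000 cells/well and adhered overnight, then given DMSO or JQ1 (1 μM) for 48 h. Read-out CellTiter-Glo luminescence normalized to DMSO control; triplicates, mean ± SD, one-way ANOVA.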

BT-549 [9] = test: Induction of apoptosis in human BT-549 cells in the presence of osimertinib at 1 uM by flow cytometry analysis; format: functional, cell-based; in short: as §1
BT-549 [10] = test: Antiproliferative activity in human BT-549 cells assessed as cell growth for 48 hrs in the presence of osimertinib at 1 uM by CCK-8 assay; format: functional, cell-based
In short: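 Cells seeded 3000/well, adhered overnight, treated with JQ1 (1 μM) with or without osimertinib (1 μM) for 48 h; growth by CCK-8 kit, normalized to DMSO-treated control; triplicates, mean ± SD, one-way ANOVA.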

BT-549 [11] = test: Antiproliferative activity in human RPS6KA2 expressed in JUND knock-down BT-549 cells assessed as inhibition of cell growth at 1 uM by CCK-8 assay; format: functional, cell-based
MDA-MB-231 [12] = test: Effect on human BRD4-knockdown MDA-MB-231 assessed as decreased luciferase activity at 1 uM for 6 hrs by Luciferase reporter assay; format: functional, cell-based
BT-549 [13] = test: Antiproliferative activity in human BT-549 cells assessed as cell growth in the presence of osimertinib at 1 uM by CellTiter-Glo luminescent cell viability assay; format: functional, cell-based
In short: (§2)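 BLBC cells seeded at 3000/well, adhered overnight, then exposed to JQ1 (1 μM) with or without an EGFR inhibitor (1 μM) for 48 h; control and RPS6KA2-shRNA clones tested. Viability by CellTiter-Glo luminescence, background-subtracted and normalized to DMSO-treated control; triplicates, mean ± SD, one-way ANOVA against JQ1 alone.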

MDA-MB-231 [14] = test: Antiproliferative activity in human MDA-MB-231 cells assessed as cell growth in the presence of miR-548d-3p at 1 uM by CCK-8 assay; format: functional, cell-based
In short: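 BLBC cells transfected with miR-548d-3p mimic or inhibitor, with or without JQ1; growth read by CCK-8 assay relative to DMSO-treated control, seeded at 3000/well. Triplicates, mean ± SD, one-way ANOVA.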

BT-549 [15] = test: Induction of apoptosis in human RPS6KA2-knockdown BT-549 cells at 1 uM by FACS assay; format: functional, cell-based
In short: (§3)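 Stable clones (vector, RSK3-overexpressing or RPS6KA2-knockdown) treated ± JQ1 1 μM. Cells washed twice in PBS, resuspended at 1 × 10^6 cells/ml in binding buffer, stained with Annexin V-FITC and propidium iodide for 10 min at room temperature in the dark, then read by flow cytometry. Three independent experiments; one-way ANOVA.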

BT-549 [16] = test: Antiproliferative activity in human BT-549 cells assessed as cell growth in the presence of EAI045 at 1 uM by CellTiter-Glo luminescent cell viability assay; format: functional, cell-based; in short: as §2
MDA-MB-231 [17] = test: Induction of apoptosis in human MDA-MB-231 cells expressing vector control assessed as late apoptotic cells at 1 uM by Annexin V-FITC flow cytometric analysis (reference value: 2.4%); format: functional; in short: as §3
MDA-MB-231 [18] = test: Antiproliferative activity in human RPS6KA2 expressed in JUND knock-down MDA-MB-231 cells assessed as inhibition of cell growth at 1 uM by CCK-8 assay; format: functional, cell-based
MDA-MB-231 [19] = test: Antiproliferative activity in human MDA-MB-231 cells assessed as cell growth in the presence of gefitinib at 1 uM by CellTiter-Glo luminescent cell viability assay; format: functional, cell-based; in short: as §2
MDA-MB-231 [20] = test: Effect on JUND dependent RPS6KA2 transcription in human JUND-knockdown MDA-MB-231 cells assessed reduction in transcription level at 1 uM by EMSA analysis; format: functional, cell-based
BT-549 [21] = test: Downregulation of miR-548d-3p expression in human BT-549 cells at 1 uM by real-time PCR analysis; format: functional, cell-based
BT-549 [22] = test: Effect on human BT-549 cells assessed as miR-548d-5p expression at 1 uM by real-time PCR analysis; format: functional, cell-based
MDA-MB-231 [23] = test: Induction of apoptosis in human RPS6KA2-knockdown MDA-MB-231 cells at 1 uM by FACS assay; format: functional, cell-based; in short: as §3
MDA-MB-231 [24] = test: Antiproliferative activity in human FOXD3-knockdown MDA-MB-231 cells assessed as cell growth at 1 uM by CCK-8 assay; format: functional, cell-based
MDA-MB-231 [25] = test: Effect on JUND dependent RPS6KA2 transcription in human JUND-knockdown MDA-MB-231 cells assessed reduction in transcription level at 1 uM by ChIP-RT-PCR analysis; format: functional, cell-based
In short: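 ChIP-qPCR used ~1 × 10^6 cross-linked JUND-knockdown or control cells treated with DMSO or 1 μM for 6 h. Immunoprecipitated DNA was quantified by real-time PCR with primers specific to the RPS6KA2 enhancer. Non-specific primers downstream of the gene 3′ end served as control.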

MDA-MB-231 [26] = test: Antiproliferative activity in human MDA-MB-231 cells assessed as cell growth inhibition for 48 hrs in the presence of […] at 1 uM by CCK-8 assay; format: functional, cell-based
HEK-293T [27] = test: Effect on human HEK293T cells transfected with BRD4 assessed as decrease in luciferase activity at 1 uM for 6 hrs by Luciferase reporter assay; format: functional, cell-based
MDA-MB-231 [28] = test: Effect on human MDA-MB-231 cells assessed as EGFR protein expression at 1 uM by Western blot analysis; format: functional, cell-based

Cc1sc2c(c1C)C(c1ccc(Cl)cc1)=N[C@@H](CC(=O)OC(C)(C)C)c1nnc(C)n1-2
Activity (HEK-293T [1]): Active
Activity (MDA-MB-231 [2]): Active
Activity (BT-549 [3]): Active
Activity (BT-549 [4]): Active
Activity (MDA-MB-231 [5]): Active
Activity (MDA-MB-231 [6]): Active
Activity (MDA-MB-231 [7]): Active
Activity (BT-549 [8]): Active
Activity (BT-549 [9]): Active
Activity (BT-549 [10]): Active
Activity (BT-549 [11]): Active
Activity (MDA-MB-231 [12]): Active
Activity (BT-549 [13]): Active
Activity (MDA-MB-231 [14]): Active
Activity (BT-549 [15]): Active
Activity (BT-549 [16]): Active
Activity (MDA-MB-231 [17]): 5.48%
Activity (MDA-MB-231 [18]): Active
Activity (MDA-MB-231 [19]): Active
Activity (MDA-MB-231 [20]): Active
Activity (BT-549 [21]): Active
Activity (BT-549 [22]): Active
Activity (MDA-MB-231 [23]): Active
Activity (MDA-MB-231 [24]): Active
Activity (MDA-MB-231 [25]): Active
Activity (MDA-MB-231 [26]): Active
Activity (HEK-293T [27]): Active
Activity (MDA-MB-231 [28]): Active
